Published values from different studies.
Each line is one published result; the experiments were not run side by side.

Structure (SMILES)	test system	conditions	endpoint	value
CC(C)C[C@H](NC(=O)[C@H](CC(C)C)NC(=O)[C@H](Cc1c[nH]c2ccccc12)NC(=O)[C@H](CCC(=O)O)NC(=O)[C@@H](NC(=O)[C@H](Cc1ccccc1)NC(=O)[C@H](CCC(=O)O)NC(=O)[C@H](CCCCNC(=O)COCCOCCNC(=O)COCCOCCNC(=O)CC[C@H](NC(=O)CCCCCCCCCCCCCCCCCCC(=O)O)C(=O)O)NC(=O)[C@H](C)NC(=O)[C@H](CCCCN)NC(=O)[C@H](CCCCN)NC(=O)[C@H](CCC(=O)O)NC(=O)[C@H](CC(=O)O)NC(=O)[C@H](CC(C)C)NC(=O)[C@H](Cc1ccc(O)cc1)NC(=O)[C@H](CCCCN)NC(=O)[C@H](CO)NC(=O)[C@H](Cc1ccc(O)cc1)NC(=O)[C@H](CC(=O)O)NC(=O)[C@H](CO)NC(=O)[C@@H](NC(=O)[C@H](Cc1ccccc1)NC(=O)[C@@H](NC(=O)CNC(=O)[C@H](CCC(N)=O)NC(=O)C(C)(C)NC(=O)[C@@H](N)Cc1c[nH]cn1)[C@@H](C)O)[C@@H](C)O)C(C)C)C(=O)N[C@@H](CCC(=O)O)C(=O)NCC(=O)NCC(=O)N1CCC[C@H]1C(=O)N[C@@H](CO)C(=O)N[C@@H](CO)C(=O)NCC(N)=O	human, plasma	subcutaneous, 16 mg, multiple doses, once daily, steady state, patients	CL/F	0.333 mL/min
OC[C@H]1O[C@@H](c2cc(Cc3ccc(C4CC4)cc3)c(Cl)c3c2CCO3)[C@H](O)[C@@H](O)[C@@H]1O	human, plasma	oral, 0.3 mg, single dose, fed, healthy volunteers	CL/F	173 mL/min
CN1CCC(COc2cnc(-c3cccc(Cn4nc(-c5cccc(C#N)c5)ccc4=O)c3)nc2)CC1	human, plasma	intravenous, single dose	clearance	~3 mL/min/kg
N#Cc1cccc(-c2ccc3ncc(-c4cc(F)cc(F)c4)c(N4CCC(N)CC4)c3c2)c1O	human, plasma	intravenous, 50 µg	clearance	85 mL/min
COc1ccc2c(c1)CN(C(=O)CCN1CCC(Cc3ccccc3)CC1)CC[S@@+]2[O-]	male human, plasma	intravenous, 0.4 mg/kg, healthy volunteers	clearance	162 mL/min
C=CC(=O)NC1CCN(c2ncc3ncnc(Nc4ccc(Oc5ccc6c(c5)ncn6C)c(C)c4)c3n2)CC1	male human, plasma	intravenous, 100 µg, single dose, healthy volunteers	clearance	106 mL/min
C[C@@H](Oc1ccc(S(C)(=O)=O)cc1C(=O)N1C[C@@H]2C[C@]2(c2cc(C(F)(F)F)on2)C1)C(F)(F)F	human, plasma	oral, 10 mg, single dose, fed	CL/F	73.1 mL/min
COc1ccc(F)cc1C(=O)NCc1ccc(-c2nn([C@@H](C)C(F)(F)F)c(N)c2C(N)=O)cc1	male human, urine	oral, 200 mg	renal clearance	4.83 mL/min
CN(C)C(=O)c1cc2cnc(Nc3ccc(N4CCNCC4)cn3)nc2n1C1CCCC1	human, plasma	oral, multiple doses, steady state, patients	CL/F	343 mL/min
CC(C)n1c(C2CCNCC2)nc2c([N+](=O)[O-])c(Br)c(Br)cc21	human, urine	oral, 75 mg, single dose	renal clearance	13.7 mL/min
